Data reported in ChEMBL document CHEMBL3421562, “Bioactive prenylated xanthones from the young fruits and flowers of Garcinia cowa” (J Nat Prod, 2015).
Converted amounts (≈) assume the structure as drawn.

Key:
[1] = test system: Saccharomyces cerevisiae; assay: Inhibition of Saccharomyces cerevisiae alpha-glucosidase using p-nitrophenyl alpha-D-glucoside as substrate at 100 uM preincubated for 0.5 hrs followed by substrate addition measured after 1 hr by colorimetric method relative to control
Method in brief: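 Test compound at 100 μM; enzyme (0.4 U/mL) preincubated with compound 0.5 h at 37 °C in 50 mM K2HPO4−KH2PO4 buffer, 10% DMSO final; reaction started with p-nitrophenyl α-D-glucoside (3 mM), 1 h at 37 °C; stopped with 0.1 M Na2CO3; absorbance read at 405 nm; percent inhibition.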

[2] = test system: Bacillus cereus; assay: Antibacterial activity against Bacillus cereus TISTR 688 by 2-fold serial dilution method; type: functional
[3] = test system: Bacillus subtilis; assay: Antibacterial activity against Bacillus subtilis TISTR 008 by 2-fold serial dilution method; type: functional
[4] = test system: Staphylococcus aureus; assay: Antibacterial activity against Staphylococcus aureus TISTR 1466 by 2-fold serial dilution method; type: functional
[5] = test system: Escherichia coli; assay: Antibacterial activity against Escherichia coli TISTR 780 by 2-fold serial dilution method; type: functional
[6] = test system: Salmonella typhimurium; assay: Antibacterial activity against Salmonella typhimurium TISTR 292 by 2-fold serial dilution method; type: functional, Salmonella enterica subsp. enterica serovar Typhimurium
[7] = test system: Pseudomonas aeruginosa; assay: Antibacterial activity against Pseudomonas aeruginosa TISTR 884 by 2-fold serial dilution method; type: functional
[8] = Inhibition of Saccharomyces cerevisiae alpha-glucosidase using p-nitrophenyl alpha-D-glucoside as substrate preincubated for 0.5 hrs followed by substrate addition measured after 1 hr by colorimetric method
Method in brief: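 Enzyme (0.4 U/mL) and compound preincubated 0.5 h at 37 °C in 50 mM K2HPO4−KH2PO4 buffer, final DMSO 10%; p-nitrophenyl α-D-glucoside (3 mM) added, further 1 h at 37 °C; terminated with 0.1 M Na2CO3, A405 read immediately as relative hydrolysis rate; IC50 determined; acarbose positive control.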

Compound | inhibition [1] | MIC [2] | MIC [3] | MIC [4] | MIC [5] | MIC ([6]; Salmonella enterica) | MIC [7] | MIC ([6]; Salmonella enterica subsp. enterica serovar Typhimurium) | IC50 [8]
COc1cc2oc3cc(OC)c(CC=C(C)C)c(O)c3c(=O)c2c(CC=C(C)C)c1O | 56.4% | 128 µg/mL (≈ 302 µM) | 128 µg/mL (≈ 302 µM) | > 128 µg/mL | > 128 µg/mL | 128 µg/mL (≈ 302 µM) | 128 µg/mL (≈ 302 µM) |  | 
GENTAMICIN |  |  |  |  | 0.25 µg/mL |  | 2 µg/mL | 0.125 µg/mL | 
COc1cc2oc3cc4c(c(O)c3c(=O)c2c(CC=C(C)C)c1O)C=CC(C)(C)O4 |  | 128 µg/mL (≈ 313 µM) | 128 µg/mL (≈ 313 µM) | > 128 µg/mL | > 128 µg/mL | 128 µg/mL (≈ 313 µM) | 128 µg/mL (≈ 313 µM) |  | 
COc1cc2oc3cc(O)c(OC)c(CC=C(C)C)c3c(=O)c2c(O)c1CC=C(C)C | 73.1% | 16 µg/mL (≈ 37.7 µM) | 4 µg/mL (≈ 9.42 µM) | > 128 µg/mL | > 128 µg/mL | 128 µg/mL (≈ 302 µM) | 128 µg/mL (≈ 302 µM) |  | 8.7 µM
C[C@H]1O[C@H](O[C@H]2[C@H](O)[C@@H](O)[C@@H](O[C@H]3[C@H](O)[C@@H](O)C(O)O[C@@H]3CO)O[C@@H]2CO)[C@H](O)[C@@H](O)[C@@H]1N[C@H]1C=C(CO)[C@@H](O)[C@H](O)[C@H]1O (stereo partly drawn) [ACARBOSE] |  |  |  |  |  |  |  |  | 8 µM
COc1c(O)c(CC=C(C)C)c2oc3cc(O)c(CC=C(C)C)c(O)c3c(=O)c2c1CC=C(C)C |  | 32 µg/mL (≈ 66.9 µM) | 32 µg/mL (≈ 66.9 µM) | > 128 µg/mL | > 128 µg/mL | 128 µg/mL (≈ 267 µM) | 128 µg/mL (≈ 267 µM) |  | 
COc1cc2oc3cc4c(c(O)c3c(=O)c2c(CC=C(C)C)c1OC)C=CC(C)(C)O4 | 62.2% | 128 µg/mL (≈ 303 µM) | 128 µg/mL (≈ 303 µM) | > 128 µg/mL | > 128 µg/mL | 64 µg/mL (≈ 151 µM) | 128 µg/mL (≈ 303 µM) |  | 26.2 µM
COc1c(O)cc2oc3cc(O)cc(O)c3c(=O)c2c1C/C=C(\C)CCC=C(C)C [RUBRAXANTHONE] | 71.2% | 4 µg/mL (≈ 9.75 µM) | 2 µg/mL (≈ 4.87 µM) | > 128 µg/mL | 64 µg/mL (≈ 156 µM) | 64 µg/mL (≈ 156 µM) | 64 µg/mL (≈ 156 µM) |  | 23.4 µM
CN[C@H](CC(C)C)C(=O)N[C@H]1C(=O)N[C@@H](CC(N)=O)C(=O)N[C@H]2C(=O)N[C@H]3C(=O)N[C@H](C(=O)N[C@H](C(=O)O)c4cc(O)cc(O)c4-c4cc3ccc4O)[C@H](O)c3ccc(c(Cl)c3)Oc3cc2cc(c3O[C@@H]2O[C@H](CO)[C@@H](O)[C@H](O)[C@H]2O[C@H]2C[C@](C)(N)[C@H](O)[C@H](C)O2)Oc2ccc(cc2Cl)[C@H]1O [VANCOMYCIN] |  | 0.25 µg/mL (≈ 0.173 µM) | 0.25 µg/mL (≈ 0.173 µM) | 0.25 µg/mL (≈ 0.173 µM) |  |  |  |  | 
COc1cc2c(=O)c3c(O)c4c(cc3oc2cc1O)OC(C)(CCC=C(C)C)C=C4 (stereo not drawn) |  | 32 µg/mL (≈ 78.3 µM) | 64 µg/mL (≈ 157 µM) | > 128 µg/mL | > 128 µg/mL | 128 µg/mL (≈ 313 µM) | 128 µg/mL (≈ 313 µM) |  | 
CC(C)=CCC/C(C)=C\CC1(CC=C(C)C)C(=O)C(O)=Cc2oc3cc(O)cc(O)c3c(=O)c21 (stereo not drawn) [GARCINIANONE B] | 69.1% | 2 µg/mL (≈ 4.31 µM) | 2 µg/mL (≈ 4.31 µM) | 64 µg/mL (≈ 138 µM) | 64 µg/mL (≈ 138 µM) | 64 µg/mL (≈ 138 µM) | 128 µg/mL (≈ 276 µM) |  | 11.7 µM
COc1c(O)cc2oc3cc4c(c(O)c3c(=O)c2c1CC=C(C)C)C=CC(C)(C)O4 [MANGOSTANIN] | 70.1% | 4 µg/mL (≈ 9.79 µM) | 8 µg/mL (≈ 19.6 µM) | 64 µg/mL (≈ 157 µM) | > 128 µg/mL | 128 µg/mL (≈ 313 µM) | 128 µg/mL (≈ 313 µM) |  | 34.6 µM
COc1c(O)cc2oc3cc(O)c(CC=C(C)C)c(O)c3c(=O)c2c1CC=C(C)C [MANGOSTIN] | 72% | 8 µg/mL (≈ 19.5 µM) | 8 µg/mL (≈ 19.5 µM) | 64 µg/mL (≈ 156 µM) | 64 µg/mL (≈ 156 µM) | 64 µg/mL (≈ 156 µM) | 128 µg/mL (≈ 312 µM) |  | 7.8 µM
COc1cc2oc3cc(O)c4c(c3c(=O)c2c(O)c1CC=C(C)C)C=CC(C)(C)O4 | 50.8% | 128 µg/mL (≈ 313 µM) | 128 µg/mL (≈ 313 µM) | 128 µg/mL (≈ 313 µM) | > 128 µg/mL | 128 µg/mL (≈ 313 µM) | 128 µg/mL (≈ 313 µM) |  | 
COc1c(O)cc2oc3cc4c(c(O)c3c(=O)c2c1C/C=C(\C)CCC=C(C)C)C=CC(C)(C)O4 | 71.7% | 64 µg/mL (≈ 134 µM) | 64 µg/mL (≈ 134 µM) | 128 µg/mL (≈ 269 µM) | 64 µg/mL (≈ 134 µM) | 128 µg/mL (≈ 269 µM) | 128 µg/mL (≈ 269 µM) |  | 18.6 µM
COc1cc2c(=O)c3c(O)c(C/C=C(\C)CCC=C(C)C)c(O)cc3oc2cc1O [COWAXANTHONE] |  | 64 µg/mL (≈ 156 µM) | 64 µg/mL (≈ 156 µM) | > 128 µg/mL | > 128 µg/mL | 128 µg/mL (≈ 312 µM) | 128 µg/mL (≈ 312 µM) |  | 
CC(C)=CCC/C(C)=C/CC1(C/C=C(\C)CCC=C(C)C)C(=O)C(O)=Cc2oc3cc(O)cc(O)c3c(=O)c21 (stereo not drawn) | 62.9% | 8 µg/mL (≈ 15 µM) | 8 µg/mL (≈ 15 µM) | > 128 µg/mL | > 128 µg/mL | 64 µg/mL (≈ 120 µM) | 128 µg/mL (≈ 240 µM) |  | 36.4 µM
CC(C)=CCC/C(C)=C/CC1(CC=C(C)C)C(=O)C(O)=Cc2oc3cc(O)cc(O)c3c(=O)c21 (stereo not drawn) [GARCINIANONE A] | 66.7% | 4 µg/mL (≈ 8.61 µM) | 2 µg/mL (≈ 4.31 µM) | 64 µg/mL (≈ 138 µM) | 64 µg/mL (≈ 138 µM) | 64 µg/mL (≈ 138 µM) | 128 µg/mL (≈ 276 µM) |  | 34 µM
CC(C)=CCCC1(C)C=Cc2c(c(O)cc3oc4cc5c(c(O)c4c(=O)c23)C=CC(C)(C)O5)O1 (stereo not drawn) |  | 64 µg/mL (≈ 139 µM) | 128 µg/mL (≈ 278 µM) | > 128 µg/mL | > 128 µg/mL | 64 µg/mL (≈ 139 µM) | 128 µg/mL (≈ 278 µM) |  | 
COc1cc2oc3cc(OC)c(OC)c(CC=C(C)C)c3c(=O)c2c(O)c1CC=C(C)C | 53.8% | > 128 µg/mL | 128 µg/mL (≈ 292 µM) | 128 µg/mL (≈ 292 µM) | 64 µg/mL (≈ 146 µM) | 128 µg/mL (≈ 292 µM) | 128 µg/mL (≈ 292 µM) |  | 
CC(C)=CCC/C(C)=C\CC1(C/C=C(\C)CCC=C(C)C)C(=O)C(O)=Cc2oc3cc(O)cc(O)c3c(=O)c21 (stereo not drawn) | 75.8% | 8 µg/mL (≈ 15 µM) | 8 µg/mL (≈ 15 µM) | 64 µg/mL (≈ 120 µM) | 64 µg/mL (≈ 120 µM) | 64 µg/mL (≈ 120 µM) | 128 µg/mL (≈ 240 µM) |  | 55.3 µM
COc1cc2oc3cc(O)c4c(c3c(=O)c2c(O)c1CC=C(C)C)CCC(C)(C)O4 |  | 128 µg/mL (≈ 312 µM) |  | 128 µg/mL (≈ 312 µM) | > 128 µg/mL | 128 µg/mL (≈ 312 µM) | > 128 µg/mL |  | 
